Assays:
[1] = melting temperature; fluorescence melt of hairpins on a sequencing array, two-state fit, raised by 9.35 °C to match UV melts; conditions: sodium 0.088 M
Outline: (§1)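 On a sequenced MiSeq flow cell, library hairpins with annealed Cy3 and quencher oligos were imaged for Cy3 fluorescence in 2.5 °C steps up to 60 °C, in 50 mM Na-HEPES pH 8.0, 25 mM NaCl. Normalisation used pre-quench Cy3 and control constructs. Bootstrapped two-state fits gave melting temperature and folding enthalpy, combined by inverse variance across four replicates and with fitted temperatures raised by 9.35 °C to match UV melts.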

[2] = folding enthalpy; higher = less favourable; fluorescence melt of hairpins on a sequencing array, two-state fit; conditions: sodium 0.088 M
Outline: as §1

Sequence | Tm [1] [°C] | folding enthalpy [2] [kcal/mol]
GCTGCCGAAAGGCGAAGC ((((((....)))..))) | 49 | -15.5
GCTGCCGAAAGGCGTAGC ((((((....)))..))) | 50.5 | -17.2
GCTGCCTCGAAAGAGAGC (((..(((....)))))) | 42.3 | -14
GCTGCGCGAAAGCCCGGC ((.(.((....)).).)) | 44.1 | -17.5
GCTGCGCGAAAGCCCTGC ((.(.((....)).).)) | 38.5 | -17.3
GCTGCGCGAAAGCTCGGC ((.(.((....)).).)) | 48.3 | -22.4
GCTGCGCGAAAGCTTAGC (((..((....))..))) | 39.6 | -20.5
GCTGCGGGAAACTGCGGC ((.((.(....).)).)) | 51.8 | -47.5
GCTGCTCGAAAGAGGAGC (((.(((....))).))) | 59.6 | -38.9
GCTGCTCGAAAGAGTAGC (((.(((....))).))) | 62.1 | -38.9
GCTGCTGGAAACAGCAAC (.(((((....))))).) | 44.3 | -12.1
GCTGGACCGAAAGGTAGC (((..(((....)))))) | 39.5 | -18.5
GCTGGACGAAAGTCAAGC (((.(((....))).))) | 58.7 | -38.3
GCTGGAGGAAACTCCAAC (.(((((....))))).) | 38 | -15.6
GCTGGCGAAAGCCTCAGC ((((((....)))..))) | 46.6 | -14.7
GCTGGCGGAAACACCAGC (((((.(....).))))) | 53.5 | -40.8
GCTGGCGGAAACGCCAAC (.(((((....))))).) | 43.7 | -11.2
GCTGGCGGAAACGCTGGC ((..(((....)))..)) | 53.7 | -32.7
GCTGGCTCGAAAGAGAGC (((..(((....)))))) | 36.9 | -11.1
GCTGGGCGAAAGCACGGC ((.(.((....)).).)) | 69.1 | -21.2
GCTGGGCGAAAGCATAGC (((..((....))..))) | 54.2 | -22.9
GCTGGGCGAAAGCCATGC ((..(((....)))..)) | 55.1 | -19.2
GCTGGGCGAAAGCCGAGC (((.(((....))).))) | 58.6 | -38.5

Sequence | Tm [1] [°C] | folding enthalpy [2] [kcal/mol]
GCTGGGCGAAAGCCGTGC ((..(((....)))..)) | 47.6 | -18.2
GCTGGGCGAAAGCGCGGC ((.(.((....)).).)) | 64.1 | -33.2
GCTGGGCGAAAGCTAAGC (((..((....))..))) | 53.9 | -22.1
GCTGGGGGAAACCCTGGC ((..(((....)))..)) | 49.1 | -23.4
GCTGGTGAAAACCAGC ((((((....)))))) | 69.1 | -22.6
GCTGGTGCGAAAGCAAGC (((..(((....)))))) | 43 | -14.5
GCTGGTGGAAACACTGGC ((..(((....)))..)) | 45.9 | -30.1
GCTGTAGGAAACTACAAC (.(((((....))))).) | 30.9 | -19.2
GCTGTCACGAAAGTGAGC (((..(((....)))))) | 38.3 | -12.2
GCTGTCCGAAAGGAAGC (((.(((....)))))) | 49.1 | -23.9
GCTGTCGAAAGACGAGC ((((((....))).))) | 54.1 | -25.6
GCTGTCGAAAGACTAAGC ((((((....)))..))) | 46.2 | -20
GCTGTGCGAAAGCAAGC (((.(((....)))))) | 51.8 | -21.5
GCTGTGCGAAAGCATTGC ((..(((....)))..)) | 53.5 | -20.7
GCTGTGCGAAAGCCCGGC ((.(.((....)).).)) | 46.8 | -20
GCTGTGCGAAAGCCGAGC (((..((....))..))) | 41.8 | -19
GCTGTGCGAAAGCGCCGC ((.(.((....)).).)) | 49.6 | -18.6
GCTGTGCGAAAGCGCTGC ((.(.((....)).).)) | 60.1 | -25.6
GCTGTGCGAAAGCTCGGC ((.(.((....)).).)) | 56 | -24.6
GCTGTTCGAAAGAAAAGC (((.(((....))).))) | 46.5 | -28.6
GCTGTTGGAAACAACGGC ((.((((....)))).)) | 54.3 | -39.8
GCTTAAGGAAACTCAAGC ((((.((....)).)))) | 28.3 | -17.8
GCTTAAGGAAACTTAGGC ((.((((....)))).)) | 36.3 | -23

Sequence | Tm [1] [°C] | folding enthalpy [2] [kcal/mol]
GCTTACGAAAGTACTAGC ((((((....)))..))) | 31.8 | -13.6
GCTTACGAAAGTAGAGC ((((((....))).))) | 43.3 | -24.4
GCTTACGAAAGTATCAGC ((((((....)))..))) | 33.1 | -14.2
GCTTAGCGAAAGCAAGGC ((.(.((....)).).)) | 38.1 | -13.5
GCTTAGCGAAAGCGAGGC ((.(.((....)).).)) | 51.8 | -15.4
GCTTAGCGAAAGCTTCGC ((..(((....)))..)) | 42.9 | -15
GCTTAGCGAAAGCTTGGC ((..(((....)))..)) | 47 | -18.3
GCTTAGGGAAACCTGAGC (((.(((....))).))) | 46.7 | -32.8
GCTTATCGAAAGATCAGC (((.(((....))).))) | 44 | -25.3
GCTTATGAAAATAAGC ((((((....)))))) | 51.6 | -31.8
GCTTATGGAAACACAAGC ((((.((....)).)))) | 33.2 | -26.2
GCTTCACGAAAGTGAGC (((.(((....)))))) | 51 | -17.8
GCTTCATCGAAAGATAGC (((..(((....)))))) | 28.3 | -13
GCTTCCCGAAAGGGCAGC (((.(((....))).))) | 53.3 | -32.5
GCTTCCGAAAGGAAGAGC ((((((....)))..))) | 55 | -13
GCTTCCGAAAGGACCAGC ((((((....)))..))) | 31.2 | -14.2
GCTTCCGAAAGGAGAGC ((((((....))).))) | 49.2 | -22.3
GCTTCCGAAAGGAGTAGC ((((((....)))..))) | 43.6 | -24.3
GCTTCCGAAAGGATAAGC ((((((....)))..))) | 44.2 | -22.8
GCTTCCGAAAGGATGAGC ((((((....)))..))) | 41.2 | -18.7
GCTTCCGGAAACGGAAAC (.(((((....))))).) | 40.5 | -14.7
GCTTCGCGAAAGCAATGC ((.(.((....)).).)) | 33.2 | -16.4
GCTTCGCGAAAGCCAGGC ((.(.((....)).).)) | 30.3 | -9.39

Sequence | Tm [1] [°C] | folding enthalpy [2] [kcal/mol]
GCTTCGCGAAAGCGACGC ((.((((....)))).)) | 60.9 | -22.5
GCTTCGCGAAAGCGCAGC (((.(((....))).))) | 54.1 | -30.7
GCTTCGCGAAAGCTACGC ((.(.((....)).).)) | 42.9 | -12.6
GCTTCTGGAAACAGAAGC (((((((....))))))) | 64.9 | -49
GCTTGACGAAAGTCAGC (((.(((....)))))) | 55.6 | -23.5
GCTTGACGAAAGTCGAGC (((.(((....))).))) | 63.1 | -39
GCTTGAGGAAACTCAAAC (.(((((....))))).) | 30.6 | -13.8
GCTTGCGAAAGCACCAGC ((((((....)))..))) | 34.8 | -8.92
GCTTGCGAAAGCAGAAGC ((((((....)))..))) | 47.2 | -21.7
GCTTGCGAAAGCAGAGC ((((((....))).))) | 52.7 | -18.6
GCTTGCGAAAGCATTAGC ((((((....)))..))) | 42 | -15.2
GCTTGCGCGAAAGCGAGC (((..(((....)))))) | 56.2 | -13.3
GCTTGCGGAAACGCAAAC (.(((((....))))).) | 44.6 | -12.4
GCTTGCGGAAACGTAGGC ((.(.((....)).).)) | 38.6 | -11.7
GCTTGGAAACAAGC (((((....))))) | 53.7 | -31
GCTTGGCGAAAGCCCCGC ((..(((....)))..)) | 35.8 | -12
GCTTGGCGAAAGCCTTGC ((..(((....)))..)) | 43.5 | -18.1
GCTTGGCGAAAGCTACGC ((.(.((....)).).)) | 43.3 | -14.8
GCTTGGCGAAAGCTATGC ((.(.((....)).).)) | 47.9 | -15.6
GCTTGGGGAAACCCGAGC (((.(((....))).))) | 56.7 | -41.7
GCTTGGGGAAACCTGAGC (((..((....))..))) | 40 | -30.3
GCTTGTGGAAACATGAGC (((..((....))..))) | 37.7 | -29.4

— the array DNA melting data of Ke et al. (doi:10.1101/2024.01.08.574731)
